Source: PubChem (several laboratories)
A selection: hits, their analogues and other compounds. The true share with any hit is near 5.1%.
STAT1 act: activators of IFN-gamma induced STAT1 signaling; hit rate 2.6% among 200,000; NIH 3T3 STAT1-luciferase reporter, luminescence; 100% = IFN-gamma alone, no compound; activation (% of control), % at 5.5 µM; AID 932;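 active means activation above the screen-wide mean activation plus 3 SD, cut at about 130% in these data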;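 further: raw ratio to IFN-gamma control signal so 100% means no change and 0% no light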
STAT3 inh-1: reduces IL-6 driven STAT3 reporter signal | AID 862 | hit rate 0.89% among 190,000 | U3A cells, IL-6 STAT3-luciferase reporter, luminescence; host cell line lacks STAT1 | inhibition, % at 5.5 µM;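 active means inhibition above the mean inhibition across all screened compounds plus 3 SD, cut at about 44% in these data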;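 further: 0% = DMSO only wells and 100% = 100 µM nifuroxazide control wells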
STAT3 act: increases IL-6 driven STAT3 reporter signal | hit rate 0.91% among 190,000 | U3A cells, IL-6 STAT3-luciferase reporter, luminescence; 100% = signal with IL-6 EC80 alone | activation (% of control), % at 5.6 µM;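 active means activation above the screen-wide mean of compound activation plus 3 SD, cut at about 130% in these data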;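 further: 0% = background luminescence of wells with medium and substrate only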
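Material: STAT1-lacking human U3A cells, STAT3 luciferase reporter | Benchmarks: IL-6-only wells as 100% reference | Probe or stimulus: IL-6 (33 ng/mL) | Timing: Compound 1 h, then IL-6 6 h at 37 °C | Detection: Luminescence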
STAT1 blocker: inhibitors of IFN-gamma induced STAT1 signaling. NIH 3T3 STAT1-luciferase reporter, luminescence. hit rate 0.35% among 200,000. inhibition, % at 5.5 µM;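 active means inhibition above a set limit, the mean inhibition across all tested compounds plus 3 SD, cut at about 34% in these data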;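 further: 0% = IFN-gamma with DMSO and 100% = IFN-gamma with 300 µM nifuroxazide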
APP 5'UTR act: APP 5'UTR luciferase reporter activation; SH-SY5Y APP 5'UTR luciferase reporter, luminescence; zero percent = DMSO vehicle wells; activation, % at 2 µM; hit rate 1% among 190,000;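 active means activation above a set limit, based on mean plus 3 SD of controls, cut at about 140% in these data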
NF-kB neuron act: NF-kB expression increase, human neuronal cells; hit rate 1.6% among 190,000; AID 1239; NF-kB reporter expression; hits give high values; fold change at 12.5 µM; in the data active means fold change above about 3.3
STAT3 inh-2: STAT3 inhibition, confirmation assay; shares compounds with STAT3 inh-1; U3A cells, IL-6 STAT3 luciferase reporter, luminescence; cell line lacks STAT1; inhibition, % at 5.7 µM; hit rate 45% among 1,200; AID 1265;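 active means inhibition above the hit cutoff computed for the primary STAT3 screen, cut at about 44% in these data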;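 further: 0% = IL-6 plus DMSO and 100% = IL-6 plus nifuroxazide control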
NFkB inh STAT3ct: inhibits NF-kappaB, counter-screen to STAT3 inhibitors; shares compounds with STAT3 inh-1; HEK293T NF-kB luciferase reporter, TNF-alpha induced; inhibition, % at 5.7 µM; hit rate 36% among 1,200; AID 1308;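 active means inhibition above the mean of solvent-only control wells plus 3 SD, cutoff set per campaign, cut at about 13% in these data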;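 further: 0% = TNF-alpha with DMSO and 100% = TNF-alpha with MG high control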
STAT1 inh STAT3c: counter-screen for STAT3 inhibitors: STAT1 inhibition; shares compounds with STAT3 inh-1; NIH 3T3 STAT1-luciferase reporter, IFN-gamma induced, luminescence; inhibition, % at 5.7 µM; hit rate 27% among 1,200;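 active means inhibition above the mean plus 3 SD of solvent-only control wells, limit set per screening run, cut at about 16% in these data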;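 further: 0% = DMSO with IFN-gamma and 100% = nifuroxazide control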
An asterisk follows results filed as active.

For COc1ccc(NC(=O)c2cc3ccccn3n2)cc1 the results were STAT1 act 120.5, STAT3 inh-1 45.7*, STAT3 act 66.5, STAT1 blocker -22.6, APP 5'UTR act 149.1*, NF-kB neuron act 5.98*, STAT3 inh-2 19.7, NFkB inh STAT3ct -29.3 and STAT1 inh STAT3c -95.8.
For O=C(Cc1ccccc1)Nc1ccc2oc(=O)ccc2c1 the results were STAT1 act 106.4, STAT3 inh-1 -0.5, STAT3 act 104.3, STAT1 blocker -8.6, APP 5'UTR act 10.9 and NF-kB neuron act 1.14.
For Cc1[nH]n2c(=O)c3c(nc2c1-c1ccc(F)cc1)CCCC3 the results were STAT1 act 99.4, STAT3 inh-1 7.7, STAT3 act 97.1, STAT1 blocker -1.0, APP 5'UTR act -5.0 and NF-kB neuron act 1.26.
For O=[N+]([O-])c1ccc(N/N=C/c2c[nH]c3ccccc23)cc1 the results were STAT1 act 107.9, STAT3 inh-1 47.8*, STAT3 act 67.7, STAT1 blocker -8.7, APP 5'UTR act -8.2, NF-kB neuron act 2.41, STAT3 inh-2 25.8, NFkB inh STAT3ct 8.1 and STAT1 inh STAT3c -9.8.
For Cn1nnnc1SCc1ccc(C(=O)Nc2ccccc2F)cc1 the results were STAT1 act 106.4, STAT3 inh-1 18.3, STAT3 act 92.9, STAT1 blocker -7.1, APP 5'UTR act 44.4 and NF-kB neuron act 1.49.
`CCc1ccc(NS(=O)(=O)c2cccc3nonc23)cc1` gave STAT1 act 100.8, STAT3 inh-1 5.2, STAT3 act 102.9, STAT1 blocker -0.6, APP 5'UTR act -17.3 and NF-kB neuron act 0.89.
Screening Cc1nnc(NC(=O)c2cccc(F)c2)s1 returned STAT1 act 106.9, STAT3 inh-1 15.5, STAT3 act 94.1, STAT1 blocker -7.6, APP 5'UTR act -3.4 and NF-kB neuron act 1.45.
Screening Cc1nc(-c2coc3cc(OCC(=O)O)ccc3c2=O)cs1 returned STAT1 act 79.0, STAT3 inh-1 38.2, STAT3 act 73.5, STAT1 blocker 23.0, APP 5'UTR act -0.5 and NF-kB neuron act 0.84.
Screening CCCCc1ccc(Nc2ncnc3nc[nH]c23)cc1 returned STAT1 act 92.8, STAT3 inh-1 51.8*, STAT3 act 62.6, STAT1 blocker 7.9, APP 5'UTR act 99.6, NF-kB neuron act 2.88, STAT3 inh-2 40.8, NFkB inh STAT3ct -18.2 and STAT1 inh STAT3c 2.2.
`CCCc1cc2c(=O)c(-c3ccccn3)c(C)oc2cc1O` gave STAT1 act 95.8, STAT3 inh-1 -12.2, STAT3 act 116.1, STAT1 blocker 3.4, APP 5'UTR act 30.1 and NF-kB neuron act 1.17.
CCN(CC)S(=O)(=O)c1ccc(C(=O)Nc2ccc(Cc3ccncc3)cc2)cc1 was read as STAT1 act 78.0, STAT3 inh-1 64.5*, STAT3 act 49.0, STAT1 blocker 22.3, APP 5'UTR act -8.9, NF-kB neuron act 0.71, STAT3 inh-2 61.2*, NFkB inh STAT3ct 15.6* and STAT1 inh STAT3c 16.5*.
Screening O=C(COC(=O)c1n[nH]c2ccccc12)Nc1ccc(S(=O)(=O)N2CCCC2)cc1 returned STAT1 act 96.1, STAT3 inh-1 70.8*, STAT3 act 45.4, STAT1 blocker 4.3, APP 5'UTR act 4.5, NF-kB neuron act 0.5, STAT3 inh-2 51.0*, NFkB inh STAT3ct 5.5 and STAT1 inh STAT3c 9.2.
Screening O=C(COC(=O)c1cccnc1Cl)c1ccc(F)cc1 returned STAT1 act 125.6, STAT3 inh-1 13.4, STAT3 act 96.0, STAT1 blocker -27.5, APP 5'UTR act 7.6 and NF-kB neuron act 1.23.
O=C(O)COc1ccc(-c2nccc(-c3ccccn3)n2)cc1 was read as STAT1 act 86.0, STAT3 inh-1 46.8*, STAT3 act 64.5, STAT1 blocker 14.8, APP 5'UTR act -62.7, NF-kB neuron act 0.53, STAT3 inh-2 37.8, NFkB inh STAT3ct 15.2* and STAT1 inh STAT3c -0.2.
`CCOC(=O)c1sc(NC(=O)Nc2ccccc2F)nc1C` gave STAT1 act 116.4, STAT3 inh-1 74.7*, STAT3 act 37.9, STAT1 blocker -18.5, APP 5'UTR act 162.3*, NF-kB neuron act 1.23, STAT3 inh-2 60.8*, NFkB inh STAT3ct 39.1* and STAT1 inh STAT3c -19.0.
For O=C1C2CCCN2C(=O)N1CCCCN1CCN(c2ccc(F)cc2)CC1 (stereo not drawn) the results were STAT1 act 106.0, STAT3 inh-1 1.8, STAT3 act 102.6, STAT1 blocker -6.8, APP 5'UTR act 1.7 and NF-kB neuron act 0.89.
CCN(CC)c1ccc(C2C(C(=O)OC(C)C)C(=O)CC(C)(O)C2C(=O)OC(C)C)cc1 (stereo not drawn) was read as STAT1 act 101.4, STAT3 inh-1 9.7, STAT3 act 96.6, STAT1 blocker -1.5, APP 5'UTR act 4.3 and NF-kB neuron act 0.41.
Screening CC(C)Oc1ccc(C(=O)Nc2ccc(N(C)C)cc2)cc1 returned STAT1 act 108.8, STAT3 inh-1 53.7*, STAT3 act 61.0, STAT1 blocker -9.7, APP 5'UTR act 48.9, NF-kB neuron act 2.53, STAT3 inh-2 35.3, NFkB inh STAT3ct -9.4 and STAT1 inh STAT3c -36.3.
Screening CCOC(=O)COc1ccc(S(=O)(=O)NCc2ccncc2)cc1 returned STAT1 act 80.0, STAT3 inh-1 70.0*, STAT3 act 43.3, STAT1 blocker 25.8, NF-kB neuron act 0.78, STAT3 inh-2 54.9*, NFkB inh STAT3ct 12.3 and STAT1 inh STAT3c 23.0*.
For COc1cc(C2CC(=O)c3c([nH]c(C(=O)OCCOC(C)C)c3C)C2)cc(OC)c1OC (stereo not drawn) the results were STAT1 act 76.5, STAT3 inh-1 58.8*, STAT3 act 55.1, STAT1 blocker 26.2, APP 5'UTR act -22.3, NF-kB neuron act 0.53, STAT3 inh-2 45.6*, NFkB inh STAT3ct 12.0 and STAT1 inh STAT3c 20.8*.
Screening Clc1ccc(CCNc2ncnc3nc[nH]c23)cc1 returned STAT1 act 97.6, STAT3 inh-1 52.1*, STAT3 act 60.8, STAT1 blocker 2.7, APP 5'UTR act -1.8, NF-kB neuron act 0.97, STAT3 inh-2 35.0, NFkB inh STAT3ct 0.7 and STAT1 inh STAT3c -13.4.
`C/C(=N\NC(=O)c1cccc(F)c1)c1ccc(Br)s1` gave STAT1 act 111.9, STAT3 inh-1 28.4, STAT3 act 84.8, STAT1 blocker -13.2, APP 5'UTR act 2.8 and NF-kB neuron act 1.62.
